# pIC50: −log10 of the molar value.
# Legend:
# [1] = Aqueous solubility of compound; format: physicochemical; conditions: buffer
# [2] = Bioavailability in mouse; format: ADME, organism-based; conditions: in vivo
# [3] = Bioavailability in mouse at 40 mg/kg, po; format: ADME, organism-based; conditions: in vivo
# [4] = Intrinsic clearance in human liver microsome; format: ADME; conditions: liver microsomes
# In short: (§1)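 Compounds incubated in vitro with human or mouse liver microsomes; parent and metabolite followed over roughly 30 min incubation; intrinsic clearance expressed as µl/min/mg.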
# [5] = Intrinsic clearance in mouse liver microsome; format: ADME; conditions: liver microsomes; in short: as §1
# Glutamate racemase = target: T1, Glutamate racemase (Helicobacter pylori (strain ATCC 700392 / 26695) (Campylobacterpylori), UniProt P56068); experiment: Inhibition of Helicobacter pylori MurI
# T1 sequence (P56068 whole entry): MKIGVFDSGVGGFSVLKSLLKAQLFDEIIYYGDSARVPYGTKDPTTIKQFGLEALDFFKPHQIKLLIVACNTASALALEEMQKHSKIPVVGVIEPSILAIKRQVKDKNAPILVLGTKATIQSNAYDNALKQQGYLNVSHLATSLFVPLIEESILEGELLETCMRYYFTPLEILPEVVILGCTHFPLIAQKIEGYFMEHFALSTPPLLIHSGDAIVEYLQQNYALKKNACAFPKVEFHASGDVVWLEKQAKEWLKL
# Helicobacter pylori [6] = experiment: Antibacterial activity against hefC-deficient Helicobacter pylori by NCCLS method; format: functional
# In short: (§2)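 H. pylori MICs determined following NCCLS guidelines; values carry a twofold variance.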
# Helicobacter pylori [7] = experiment: Antibacterial activity against wild type Helicobacter pylori by NCCLS method; format: functional; in short: as §2
# [8] = Equilibrium solubility of compound; format: physicochemical
# Mus musculus = experiment: Plasma concentration in mouse at 40 mg/kg, po; format: ADME, organism-based; parameters: dose 40 mg/kg, route oral; conditions: in vivo
SMILES,solubility [1] [µM],bioavailability [2] [%],bioavailability [3] [%],microsomal CLint [4] [µL/min/mg],microsomal CLint [5] [µL/min/mg],pIC50 (Glutamate racemase),MIC (Helicobacter pylori [6]) [µg/mL],MIC (Helicobacter pylori [7]) [µg/mL],solubility thermodynamic [8] [µM],Cp (Mus musculus) [ng/mL]
Cn1cc(S(N)(=O)=O)nc1-c1c2c(=O)n(C)c(=O)n(CC3CC3)c2nn1Cc1c[nH]c2ccc(Cl)cc12,–,–,–,56,> 100,7.42,0.5,> 32,–,–
Cn1cc(S(C)(=O)=O)nc1-c1c2c(=O)n(C)c(=O)n(CC3CC3)c2nn1Cc1ccnc2ccc(Cl)cc12,–,–,–,23,56,6.80,4,16,–,–
Cc1oc(S(C)(=O)=O)cc1-c1c2c(=O)n(C)c(=O)n(CC3CC3)c2nn1Cc1cn(C)c2ccc(Cl)cc12,–,–,–,> 100,> 100,7.24,0.5,1,–,–
CNS(=O)(=O)c1cc(-c2c3c(=O)n(C)c(=O)n(CC4CC4)c3nn2Cc2c[nH]c3ccc(Cl)cc23)n(C)c1,–,–,–,> 100,> 100,7.57,0.5,16,–,–
CONS(=O)(=O)c1cc(-c2c3c(=O)n(C)c(=O)n(CC4CC4)c3nn2Cc2c[nH]c3ccc(Cl)cc23)n(C)c1,–,–,–,–,–,7.44,8,8,–,–
Cn1c(=O)c2c(-c3oc(S(C)(=O)=O)cc3Cl)n(Cc3ccnc4ccc(Cl)cc34)nc2n(CC2CC2)c1=O,–,–,–,19,22,7.23,4,4,–,–
Cc1oc(S(C)(=O)=O)cc1-c1c2c(=O)n(C)c(=O)n(CC3CC3)c2nn1Cc1ccnc2ccc(Cl)cc12,–,–,–,22,61,7.29,–,4,–,–
Cn1cc([S+](C)[O-])cc1-c1c2c(=O)n(C)c(=O)n(CC3CC3)c2nn1Cc1c[nH]c2ccc(Cl)cc12 (configuration not stated),–,–,–,> 100,> 100,7.64,4,16,–,–
Cn1cc([S+](C)[O-])cc1-c1c2c(=O)n(C)c(=O)n(CC3CC3)c2nn1Cc1ccnc2ccc(Cl)cc12 (configuration not stated),–,–,10,> 100,> 100,7.43,0.5,16,120,–
Cn1cc(S(C)(=O)=O)nc1-c1c2c(=O)n(C)c(=O)n(CC3CC3)c2nn1Cc1c[nH]c2ccc(Cl)cc12,–,–,–,49,> 100,7.51,2,16,–,–
Cn1c(=O)c2c(-c3ccc(S(C)(=O)=O)o3)n(Cc3ccnc4ccc(Cl)cc34)nc2n(CC2CC2)c1=O,–,–,–,17,14,5.82,> 64,> 64,–,–
Cn1cc(S(C)(=O)=O)cc1-c1c2c(=O)n(C)c(=O)n(CC3CC3)c2nn1Cc1cn(C)c2ccc(Cl)cc12,–,–,–,23,56,7.48,4,16,–,–

# The remaining lines, values ahead:
solubility [1] [µM],bioavailability [2] [%],bioavailability [3] [%],microsomal CLint [4] [µL/min/mg],microsomal CLint [5] [µL/min/mg],pIC50 (Glutamate racemase),MIC (Helicobacter pylori [6]) [µg/mL],MIC (Helicobacter pylori [7]) [µg/mL],solubility thermodynamic [8] [µM],Cp (Mus musculus) [ng/mL],SMILES
< 0.4,< 10,7.5,< 14,50,7.59,0.25,0.5,–,–,Cn1cc(C#N)cc1-c1c2c(=O)n(C)c(=O)n(CC3CC3)c2nn1Cc1ccnc2ccc(Cl)cc12
–,–,–,–,–,7.26,4,16,–,–,CONS(=O)(=O)c1cc(-c2c3c(=O)n(C)c(=O)n(CC4CC4)c3nn2Cc2ccnc3ccc(Cl)cc23)n(C)c1
–,–,60,20,< 14,7.47,0.5,2,–,1200,Cn1cc(S(C)(=O)=O)cc1-c1c2c(=O)n(C)c(=O)n(CC3CC3)c2nn1Cc1ccnc2ccc(Cl)cc12
–,–,–,49,64,7.59,0.5,4,–,–,Cn1cc(S(C)(=O)=O)cc1-c1c2c(=O)n(C)c(=O)n(CC3CC3)c2nn1Cc1c[nH]c2ccc(Cl)cc12
–,–,–,22,< 14,7.80,0.25,32,–,–,Cn1cc(S(N)(=O)=O)cc1-c1c2c(=O)n(C)c(=O)n(CC3CC3)c2nn1Cc1ccnc2ccc(Cl)cc12
–,–,–,> 100,> 100,7.36,1,16,–,–,CNS(=O)(=O)c1cc(-c2c3c(=O)n(C)c(=O)n(CC4CC4)c3nn2Cc2ccnc3ccc(Cl)cc23)n(C)c1

# Reference: ChEMBL document CHEMBL1155910, “Design of Helicobacter pylori glutamate racemase inhibitors as selective antibacterial agents: a novel pro-drug approach to increase exposure” (Bioorg Med Chem Lett, 2008)
